Results taken from paper PMC8458670 (Slas Discovery, 2022).

Tests used:
[1] = target: nsp14 (amino acids 1-527) (Severe acute respiratory syndrome coronavirus 2, UniProt P0DTD1); experiment: Surface plasmon resonance binding to biotinylated nsp14; set-up: species or system SARS-CoV-2
How it was run: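 SPR used N-terminally biotinylated nsp14 (aa 1–527) coupled on a CM5 chip, with C-terminally biotinylated SETD3 (aa 1–605) as control. Test compounds were injected at five concentrations (0.6–50 µM, or 0.06–5 µM for some) at 50 µL/min. Running buffer was HBS-EP Plus (10 mM HEPES pH 7.4, 150 mM NaCl, 2 mM EDTA, 0.005% Tween-20) with 0.5% DMSO. Contact time was 60 s and dissociation 120 s, with blank-buffer and DMSO (0.4–0.6%) corrections.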

SARS-CoV-2 nsp14 = SARS-CoV-2 nsp14 (Severe acute respiratory syndrome coronavirus 2, UniProt P0DTD1); experiment: Radiometric nsp14 MTase activity assay; assay type: biochemical

Compound: Nc1ncnc2c1ncn2[C@@H]1O[C@H](CSCC[C@H](N)C(=O)O)[C@@H](O)[C@H]1O [SAH, S-Adenosylhomocysteine]
- Kd [1]: 140 nM
- IC50 (SARS-CoV-2 nsp14): 130 ± 30 nM
